# Hits are enriched below; roughly 2.9% of the tested compounds scored in any of these assays.
# Mot1-301 SUMO: SUMOylation pathway inhibition by Mot1-301 growth rescue; S. cerevisiae Mot1-301 growth rescue, ATP luminescence, 38.5C; percent above DMSO median, 100 means doubled; growth rescue, % at 18.8 µM; hit rate 1% among 320,000;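 active = every valid replicate shows activation above 250% relative to neutral control wells; inactive = the rest, any valid replicate at or below 250%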;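 also: OY570 slx delta 5 strain wells were the positive control but not used for scaling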
# IMP-1 inhibitor: blocks Pseudomonas aeruginosa IMP-1 metallo-beta-lactamase; purified IMP-1, nitrocefin hydrolysis, epi-absorbance fluorescence; hit rate 0.45% among 290,000; inhibition, % at 5.6 µM;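 active = inhibition above the mean plus 3 SD of all compounds in the same screening run, cut at about 4.5% in these data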;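 also: 0% = IMP-1 with DMSO and 100% = DMSO wells lacking enzyme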
#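 System: Purified IMP-1 | Read-out basis: Percent enzyme inhibition | Controls: IMP-1 with DMSO as 0%, enzyme-free DMSO as 100% | Replicates: One well per compound | Doses: 5.6 µM nominal single concentration | Detection: Epi-absorbance fluorescence, 480 nm excitation, 530 nm emission | Incubation: 25 °C, 15 min preincubation, 25 min reaction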
# NALP1 yeast inh: blocks the NALP1 inflammasome reconstituted in yeast; S. cerevisiae NALP1/ASC/caspase-1 growth, X-gal OD620, 72 h; inhibition, % at 10 µM; hit rate 0.61% among 280,000; in the data active = inhibition mostly above about 24%, no sharp cut-off; inactive = mostly below about 32%
# VIM-2 inh: blocks Pseudomonas aeruginosa VIM-2 metallo-beta-lactamase | AID 1527 | inhibition, % at 5.6 µM | hit rate 0.89% among 290,000 | purified VIM-2, nitrocefin hydrolysis, epi-absorbance fluorescence;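 active = inhibition above the mean of all tested compounds plus 3 SD, cutoff set per screening run, cut at about 7.5% in these data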;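 also: red hydrolysis product quenches plate fluorescence so inhibitors raise well fluorescence; 0% = enzyme with DMSO and 100% = DMSO without enzyme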
# NLRP3 yeast inh: blocks the NALP3 inflammasome reconstituted in yeast. Yeast reconstituted NLRP3/ASC/caspase-1, beta-gal luminescence, 24 h. inhibition, % at 10 µM. hit rate 0.39% among 330,000. AID 2825;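 active = inhibition of 50% or more; inactive = inhibition below 50%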;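 also: plate controls were induced DMSO wells for no effect and uninduced yeast grown without galactose for full effect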
# PolyA inhibitor: inhibitors of polyadenylation in S. cerevisiae; S. cerevisiae SKY197-pL101 polyadenylation reporter, beta-gal luminescence; efflux-impaired pdr1/pdr3 knockout yeast; score 100 = 6 SD above DMSO; activity score, % at 12 µM; hit rate 0.02% among 300,000; AID 1875;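 active = lowest replicate activity score at least 50, where 100 means six control SD above control mean; inconclusive = lowest score under 50 but half or more replicates reach 50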;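 also: yeast exposed to compound for 9 h at 30 °C; higher score means more reporter readthrough which indicates perturbed polyadenylation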
# * hit, by the source's call; i = inactive; ? = inconclusive; nt = no result shown.
SMILES,Mot1-301 SUMO,IMP-1 inhibitor,NALP1 yeast inh,VIM-2 inh,NLRP3 yeast inh,PolyA inhibitor
COc1ccc(N=C2S/C(=C\c3ccc(C)o3)C(=O)N2CC(C)C)cc1,133.0,-5.0,39.9*,-1.3,14.2,10.3
CCOc1ccc(NC(=O)c2ccc(OC)cc2)cc1,17.3,-2.2,23.7,-4.5,19.6,-18.6
O=C(NCCC1=CCCCC1)c1ccc2c(c1)N(Cc1ccccc1)C(=O)CS2,-7.0,-3.6,38.2*,-3.3,11.0,-10.7
Nc1nnc(SC2CC(=O)N(c3ccccc3)C2=O)s1 (stereo not drawn),209.8,-3.1,36.7*,-2.3,21.5,-4.4
Nc1ccc2nc(-c3cccc(-c4nc5ccc(N)cc5[nH]4)n3)[nH]c2c1,0.1,-5.1,-11.3,10.0*,23.2,15.9
O=C(NCCc1nnc2ccc(N3CCCC3)nn12)c1ccccc1,-9.6,-5.4,13.1,-0.2,-0.1,3.5
CCc1[nH]nc2c1C1(CCN(C(=O)c3ccccc3)CC1)C(C#N)=C(N)O2,-19.6,-9.2,20.1,10.8*,11.4,-15.5
CC(Nc1nc(-c2cccnc2)nc2ccccc12)c1ccc(F)cc1 (stereo not drawn),10.8,-2.4,22.7,-2.3,9.6,-20.7
C#CCOCCOCCOCCNc1nc(N2CCN(C(=O)[C@H]([C@@H](C)CC)n3cc([C@@H](N)CO)nn3)CC2)nc(N2CCN(C(=O)[C@H](CCCCN)n3cc([C@@H](N)C(C)CC)nn3)CC2)n1 (stereo partly drawn),-9.2,13.8*,-7.9,-1.0,0.6,4.5
CCn1c2ccccc2c2nnc(SCC(=O)N3CC(C)OC(C)C3)nc21 (stereo not drawn),-23.8,-1.5,24.3,8.3*,-4.9,0.1
CCN(CC)CCN1C(=O)C(=O)/C(=C(/O)c2ccc(S(=O)(=O)N3CCOCC3)cc2)C1c1ccc(Cl)cc1 (stereo not drawn),12.3,-2.5,9.5,-3.6,24.2,-5.3
C#CCNC(=O)C1=C[C@@H](C2CCCCC2)C[C@@H](OCc2ccc(CO)cc2)O1,-3.5,-2.7,3.5,-2.0,19.8,-6.0
CN1C(=O)C(C)(C)c2cc(S(=O)(=O)NCc3ccc(C(=O)NCc4ccco4)cc3)ccc21,-4.2,-5.1,4.5,-0.4,3.7,14.7
CN(C)C(=O)c1ccc(NC(=O)COc2cccc3c2OC(C)(C)C3)cc1,nt,nt,nt,nt,3.1,nt
COc1ccc2nc(C)cc(N/N=C/c3ccc(F)cc3)c2c1,-24.3,-4.3,18.1,8.6*,30.0,24.4
CCc1cc2c(NCc3ccco3)ncnc2s1,260.2,-4.5,32.4,-2.6,41.6,13.0
Cc1c(C#N)c(O)n(C)c(=O)c1N=Nc1ccc(S(N)(=O)=O)cc1,nt,-5.2,-7.1,10.0*,nt,20.1
CCOCCCNCc1ccc(OCc2ccccc2Cl)cc1,122.3,-0.7,51.9*,-1.6,32.0,-67.9
CS(=O)(=O)c1ccc2nc(NC(=O)c3ccc(NS(=O)(=O)c4ccc(F)c(F)c4)cc3)sc2c1,14.9,0.5,nt,1.7,1.0,16.2
CCOCCCNC(=O)c1cc2c(=O)n(CC)c3ccccc3c2s1,63.5,-2.2,19.0,7.9*,15.8,1.4
CCOC(=O)c1nn(-c2ccccc2)c(=O)c2c(N)scc12,332.1*,-3.1,11.7,5.0,1.3,nt
Cc1cc(C(F)(F)F)c2c(=O)[nH]c(=O)n(Cc3ccccc3)c2n1,-6.9,7.3*,17.8,2.6,20.6,-6.7
COCCn1c(C)cc(C(=O)CSc2ccc(NC(C)=O)cc2)c1C,-15.7,-1.8,10.3,-2.1,1.6,-0.5
CCOC(=O)NC(=O)/C(C#N)=N/Nc1ccc(F)cc1,-16.5,-5.5,37.7*,-0.1,3.8,-30.8
COc1cc(CNCc2ccncc2)cc(OC)c1OC,11.0,6.1*,14.9,1.4,-1.7,20.3
CCS(=O)(=O)N1CCN(CC2CC3C=CC2C3)CC1 (stereo not drawn),348.9*,-1.7,-4.6,2.2,-0.3,7.2
O=C1OC(/C(=C\Nc2ccc(F)cc2F)[N+](=O)[O-])c2ccccc21 (stereo not drawn),304.5*,-2.2,5.4,-2.2,13.8,8.7
O=C(O)C1=C(C(=O)Nc2ccc(F)c(Cl)c2)CCCC1,6.1,10.3*,22.1,4.3,20.7,-0.4
Cc1cc(C)c(C)c(S(=O)(=O)N2CCC(C(=O)NCCCN3CCCC3=O)CC2)c1C,8.8,nt,nt,nt,23.0,nt
Cc1nn(C)c(C)c1C1C(C#N)=C(N)OC2=C1C(=O)CCC2 (stereo not drawn),311.2*,-3.4,22.6,-2.4,14.8,-0.2
